{"source": "ChEMBL document CHEMBL1139095", "about": "“Butyl 2-(4-[1.1'-biphenyl]-4-yl-1H-imidazol-2-yl)ethylcarbamate, a potent sodium channel blocker for the treatment of neuropathic pain” (Bioorg Med Chem Lett, 2007)", "key": {"[1]": {"experiment": "Displacement of [3H]BTX from sodium channel in rat cerebral cortex synaptosomal membrane", "type": "tissue-based"}, "SH-SY5Y": {"system": "SH-SY5Y", "experiment": "Cytoprotection against vetratridine-induced cytotoxicity in human SH-SY5Y cells", "type": "functional, cell-based", "method_in_brief": "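SH-SY5Y neuroblastoma cells were seeded 24 h ahead and pre-incubated 20 min with compound. They were then exposed 3 h to veratridine plus 1 mM ouabain, and the medium was swapped for 10% alamar blue for 18–24 h. Absorbance was read at 570/620. Percent cell injury was calculated from blank-corrected OD. IC50 (concentration halving injury) was extrapolated from dose–response graphs; triplicate means, two experiments.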"}, "Rattus norvegicus [2]": {"system": "Rattus norvegicus", "experiment": "Antihyperalgesic effect in carrageenan-induced rat hyperalgesia model at 10 mg/kg, ip", "type": "functional, organism-based", "design": "dose 10 mg/kg", "method_in_brief": "(§1)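 Compound or vehicle was given ip 30 min before paw withdrawal threshold was measured to mechanical stimulus (Randall–Selitto). Carrageenan model: inflamed versus contralateral paw. CCI model: injured versus non-injured paw. Groups of n = 4–6 were compared with vehicle by two-sided Student/Dunnett test; mean ± SEM.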"}, "Rattus norvegicus [3]": {"system": "Rattus norvegicus", "experiment": "Protective activity against chronic constriction injury-induced rat neuropathic pain model at 30 mg/kg, ip", "type": "functional, organism-based", "design": "dose 30 mg/kg", "method_in_brief": "as §1"}, "Rattus norvegicus [4]": {"system": "Rattus norvegicus", "experiment": "Antihyperalgesic effect in carrageenan-induced rat hyperalgesia model at 30 mg/kg, ip", "type": "functional, organism-based", "design": "dose 30 mg/kg", "method_in_brief": "as §1"}}, "note": "The source made the active and inactive calls."}
{"smiles": "CCCCOC(=O)NCCc1nc(-c2ccc(N3CCCC3)cc2)c[nH]1", "values": [{"measurement": "IC50", "setting": "[1]", "result": 14, "unit": "nM"}, {"measurement": "IC50", "setting": "SH-SY5Y", "result": 1120, "unit": "nM"}]}
{"smiles": "CCCCCCOC(=O)NCCc1nc(-c2ccc(-c3ccccc3)cc2)c[nH]1", "values": [{"measurement": "IC50", "setting": "[1]", "result": 15, "unit": "nM"}, {"measurement": "IC50", "setting": "SH-SY5Y", "result": 670, "unit": "nM"}]}
{"smiles": "CCCCOC(=O)NCCc1nc(-c2ccc(C3CCCCC3)cc2)c[nH]1", "values": [{"measurement": "IC50", "setting": "[1]", "result": 7, "unit": "nM"}]}
{"smiles": "CCCCOC(=O)NCCc1nc(-c2ccc(CC)cc2)c[nH]1", "values": [{"measurement": "IC50", "setting": "[1]", "result": 96, "unit": "nM"}, {"measurement": "IC50", "setting": "SH-SY5Y", "result": 3220, "unit": "nM"}]}
{"smiles": "CC(C)(C)COC(=O)NCCc1nc(-c2ccc(-c3ccccc3)cc2)c[nH]1", "values": [{"measurement": "IC50", "setting": "[1]", "result": 372, "unit": "nM"}]}
{"smiles": "CCCCOC(=O)NCCc1nc(-c2ccc(-c3ccccc3)cc2)c[nH]1", "values": [{"measurement": "IC50", "setting": "[1]", "result": 32, "unit": "nM"}, {"measurement": "IC50", "setting": "SH-SY5Y", "result": 230, "unit": "nM"}, {"measurement": "Activity", "setting": "Rattus norvegicus [2]", "result": "Active"}, {"measurement": "Activity", "setting": "Rattus norvegicus [3]", "result": "Active"}, {"measurement": "Activity", "setting": "Rattus norvegicus [4]", "result": "Active"}]}
{"smiles": "CCOC(=O)NCCc1nc(-c2ccc(-c3ccccc3)cc2)c[nH]1", "values": [{"measurement": "IC50", "setting": "[1]", "result": 71, "unit": "nM"}]}
{"smiles": "CC(C)COC(=O)NCCc1nc(-c2ccc(-c3ccccc3)cc2)c[nH]1", "values": [{"measurement": "IC50", "setting": "[1]", "result": 26, "unit": "nM"}, {"measurement": "IC50", "setting": "SH-SY5Y", "result": 610, "unit": "nM"}]}
{"smiles": "CCCCOC(=O)NCCc1nc(-c2ccc(CCC)cc2)c[nH]1", "values": [{"measurement": "IC50", "setting": "[1]", "result": 62, "unit": "nM"}, {"measurement": "IC50", "setting": "SH-SY5Y", "result": 3990, "unit": "nM"}]}
{"smiles": "CCCCOC(=O)NCCc1nc(-c2ccc(CC(C)C)cc2)c[nH]1", "values": [{"measurement": "IC50", "setting": "[1]", "result": 41, "unit": "nM"}, {"measurement": "IC50", "setting": "SH-SY5Y", "result": 750, "unit": "nM"}]}
{"smiles": "CC(C)(C)OC(=O)NCCCc1nc(-c2ccc(-c3ccccc3)cc2)c[nH]1", "values": [{"measurement": "IC50", "setting": "[1]", "result": 184, "unit": "nM"}]}
{"smiles": "CC(C)(C)OC(=O)NCc1nc(-c2ccc(-c3ccccc3)cc2)c[nH]1", "values": [{"measurement": "IC50", "setting": "[1]", "result": 144, "unit": "nM"}]}
{"smiles": "COC(=O)NCCc1nc(-c2ccc(-c3ccccc3)cc2)c[nH]1", "values": [{"measurement": "IC50", "setting": "[1]", "result": 282, "unit": "nM"}]}
{"smiles": "O=C(NCCc1nc(-c2ccc(-c3ccccc3)cc2)c[nH]1)OC1CCCC1", "values": [{"measurement": "IC50", "setting": "[1]", "result": 52, "unit": "nM"}, {"measurement": "IC50", "setting": "SH-SY5Y", "result": 870, "unit": "nM"}]}
{"smiles": "CCCCOC(=O)NCCc1nc(-c2ccc(C(F)(F)F)cc2)c[nH]1", "values": [{"measurement": "IC50", "setting": "[1]", "result": 453, "unit": "nM"}]}
{"smiles": "O=C(NCCc1nc(-c2ccc(-c3ccccc3)cc2)c[nH]1)OCC1CCCCC1", "values": [{"measurement": "IC50", "setting": "[1]", "result": 21, "unit": "nM"}, {"measurement": "IC50", "setting": "SH-SY5Y", "result": 700, "unit": "nM"}]}
{"smiles": "O=C(NCCc1nc(-c2ccc(-c3ccccc3)cc2)c[nH]1)OC1CCCCC1", "values": [{"measurement": "IC50", "setting": "[1]", "result": 26, "unit": "nM"}, {"measurement": "IC50", "setting": "SH-SY5Y", "result": 650, "unit": "nM"}]}
{"smiles": "CCCCOC(=O)NCCc1nc(-c2ccc(Br)cc2)c[nH]1", "values": [{"measurement": "IC50", "setting": "[1]", "result": 210, "unit": "nM"}, {"measurement": "IC50", "setting": "SH-SY5Y", "result": 900, "unit": "nM"}]}
{"smiles": "CC(C)(C)OC(=O)NCCc1nc(-c2ccc(-c3ccccc3)cc2)c[nH]1", "values": [{"measurement": "IC50", "setting": "[1]", "result": 64, "unit": "nM"}]}
{"smiles": "CCCOC(=O)NCCc1nc(-c2ccc(-c3ccccc3)cc2)c[nH]1", "values": [{"measurement": "IC50", "setting": "[1]", "result": 86, "unit": "nM"}]}
{"smiles": "CCCCOC(=O)NCCc1nc(-c2ccc(F)cc2)c[nH]1", "values": [{"measurement": "IC50", "setting": "[1]", "result": 1000, "unit": "nM"}]}
